Measurements from ChEMBL document CHEMBL3779787, “Amorfrutin C Induces Apoptosis and Inhibits Proliferation in Colon Cancer Cells through Targeting Mitochondria” (J Nat Prod, 2016).
Calls of active or inactive are those of the source. The rule behind the calls is not given here.

Columns and labels:
HT-29 [1] = experiment: Induction of apoptosis in human HT-29 cells at 30 uM after 24 hrs by annexin V-FLUOS/propidium iodide staining-based flow cytometry in presence of glutathione; format: functional, cell-based
In short: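 HT-29 cells co-incubated 24 h with 30 μM compound and antioxidant: glutathione 2.5 mM, α-tocopherol 50 μM, or ascorbic acid 500 μM. Phosphatidylserine externalization measured by annexin V-FLUOS/propidium iodide staining and flow cytometry. Means ± SEM, n = 3.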

MCF7 = experiment: Antiproliferative activity against human MCF7 cells assessed as cellular DNA content after 96 hrs by CyQUANT NF fluorescence assay relative to control; format: functional
In short: (§1)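 Cells seeded at 750 (HT-29), 250 (PC-3) or 900 (T84, MCF7) cells/well, treated next day with concentration series for 72 h (HT-29, PC-3) or 96 h (T84, MCF7). Relative cell number from cellular DNA content by fluorescent DNA-binding dye. Variable-slope fit; efficiency = maximal inhibition (100% − Bottom) vs untreated; IC50 relative to the compound's own maximal efficiency.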

HT-29 [2] = experiment: Antiproliferative activity against human HT-29 cells assessed as cellular DNA content at 20 uM after 48 hrs by CyQUANT NF fluorescence assay in presence of ascorbic acid; format: functional, cell-based
In short: (§2)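 HT-29 given concentration series of test compound with or without antioxidant (NAC 1 mM, GSH 2.5 mM, D3T 25 μM, α-tocopherol 50 μM, ascorbic acid 500 μM) for 48 h. Relative cell number from DNA-binding fluorescent dye; means ± SD, n = 4.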

HT-29 [3] = experiment: Induction of apoptosis in human HT-29 cells at 30 uM after 24 hrs by annexin V-FLUOS/propidium iodide staining-based flow cytometry in presence of PPAR siRNA; format: functional, cell-based
In short: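 HT-29 transfected with PPARα/β/δ/γ siRNA pool (10 nM each) or 30 nM nonspecific siRNA, seeded 150 000 cells/well. After 48 h, 30 μM compound added for a further 24 h. Phosphatidylserine externalization by annexin V flow cytometry; means ± SEM, n = 6.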

HT-29 [4] = experiment: Induction of ROS generation in human HT-29 cells at 30 uM by CM-H2DCFDA staining-based fluorescence assay in presence of ascorbic acid; format: functional, cell-based
In short: (§3)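 HT-29 (15 000 cells/well) loaded with 50 μM CM-H2DCFDA in PBS for 30 min at 37 °C, washed, then 60 min in phenol red-free DMEM/F-12. 30 μM compound added alone or with NAC 1 mM, GSH 2.5 mM, D3T 25 μM, α-tocopherol 50 μM or ascorbic acid 500 μM. Fluorescence 485/530 nm read kinetically at 37 °C for 22 h; area under curve; means ± SEM, n = 7.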

HT-29 [5] = experiment: Induction of cell cycle arrest in human HT-29 cells assessed as accumulation at S phase at 10 uM by flow cytometry (reference value: 11%); format: functional
HT-29 [6] = experiment: Antiproliferative activity against human HT-29 cells assessed as cellular DNA content at 20 uM after 48 hrs by CyQUANT NF fluorescence assay in presence of glutathione; format: functional, cell-based; in short: as §2
HT-29 [7] = experiment: Increase in extracellular acidification rate in human HT-29 cells at 2 uM measured for 20 to 150 mins by time-resolved fluorescence assay relative to control; format: functional
In short: (§4)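 HT-29 cells seeded 80 000/well, incubated overnight at 37 °C without CO2. Washed and loaded with pH-sensitive time-resolved fluorescence probe in low-buffering medium (1 mM PBS pH 7.4, 20 mM glucose, salts), 10 min at 37 °C, then compound added, wells unsealed. Read 200 min at 37 °C; lifetime converted to pH, rate taken 20–150 min as H+ change/min; n = 8.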

HT-29 [8] = experiment: Downregulation of CDK6 expression in human HT-29 cells at 10 uM after 48 hrs by immunoblotting method; format: functional, cell-based
In short: (§5)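 HT-29 exposed to 10 μM for 48 h; whole-cell lysates immunoblotted for the indicated proteins (total and cleaved PARP for the apoptosis line).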

[9] = Antiproliferative activity against human PC3 cells assessed as cellular DNA content after 72 hrs by CyQUANT NF fluorescence assay; format: functional, cell-based; details: PC-3, 72 h; in short: as §1
HT-29 [10] = experiment: Downregulation of cyclin A2 expression in human HT-29 cells at 10 uM after 48 hrs by immunoblotting method; format: functional, cell-based; in short: as §5
HT-29 [11] = experiment: Increase in extracellular acidification rate in human HT-29 cells at 10 uM measured for 20 to 150 mins by time-resolved fluorescence assay relative to control; format: functional; in short: as §4
HT-29 [12] = experiment: Induction of apoptosis in human HT-29 cells assessed as increase in phosphatidylserine externalization at 10 uM after 48 hrs by flow cytometry in presence of alphaFas; format: functional, cell-based
In short: (§6)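 HT-29 exposed 48 h to 10 μM compound, αFAS (10 ng/mL), TRAIL (30 ng/mL) or combinations. Phosphatidylserine externalization by annexin V flow cytometry. Expected combination effects from Bliss independence; means ± SEM, n = 4.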

HT-29 [13] = experiment: Antiproliferative activity against human HT-29 cells assessed as cellular DNA content after 72 hrs by CyQUANT NF fluorescence assay in presence of cisplatin; format: functional, cell-based
In short: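 HT-29 exposed 72 h to concentration series of mixtures at ratios 7:0 through 0:7 with the partner drug. Relative cell number from DNA-content fluorescence. IC70 = concentration giving 70% inhibition of total cells (means ± SD, n = 4); isobolograms by Loewe additivity, CI(M) = IC70(Mx)/IC70(x) + IC70(My)/IC70(y).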

HT-29 [14] = experiment: Induction of ROS generation in human HT-29 cells at 30 uM by CM-H2DCFDA staining-based fluorescence assay; format: functional, cell-based; in short: as §3
HT-29 [15] = experiment: Increase in mitochondrial oxygen consumption in human HT-29 cells at 2 to 10 uM measured for 20 to 60 mins by time-resolved fluorescence assay; format: functional, cell-based
In short: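 HT-29 at 80 000 cells/well in phenol red-free DMEM/F-12 with oxygen-sensitive lifetime probe, compound added, wells sealed with mineral oil. Time-resolved fluorescence at 37 °C, 90 s intervals for 150 min. Lifetime slope over 20–60 min expressed relative to untreated cells; means ± SEM, n = 8.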

HT-29 [16] = experiment: Induction of cell cycle arrest in human HT-29 cells assessed as accumulation at G2/M phase at 10 uM by flow cytometry (reference value: 21%); format: functional
HT-29 [17] = experiment: Induction of apoptosis in human HT-29 cells assessed as increase in caspase 3/7 activity at 30 uM after 2 hrs by luminescent assay relative to control; format: functional
In short: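 HT-29 cells exposed to compound 2 h; effector/initiator caspase enzymatic activity measured by luminescent assays, normalized to control treatment; means ± SEM, n = 4.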

HT-29 [18] = experiment: Induction of cell cycle arrest in human HT-29 cells assessed as accumulation at G0/G1 phase at 10 uM by flow cytometry (reference value: 66%); format: functional
HT-29 [19] = experiment: Induction of apoptosis in human HT-29 cells assessed as increase in phosphatidylserine externalization at 10 uM after 48 hrs by flow cytometry in presence of TNF-related apoptosis inducing ligand; format: functional, cell-based; in short: as §6
HT-29 [20] = experiment: Induction of apoptosis in human HT-29 cells assessed as cleaved PARP level at 10 uM after 48 hrs; format: functional, cell-based; in short: as §5
HT-29 [21] = experiment: Antiproliferative activity against human HT-29 cells assessed as cellular DNA content at 20 uM after 48 hrs by CyQUANT NF fluorescence assay in presence of 3H-1,2-dithiole-3-thione; format: functional, cell-based; in short: as §2

## COc1c(CC=C(C)C)c(O)c(C(=O)O)c(CCc2ccccc2)c1CC=C(C)C
HT-29 [1]
  Activity: Active
MCF7
  Efficacy: 92%
HT-29 [2]
  Activity: Active
HT-29 [3]
  Activity: Active
HT-29 [4]
  Activity: inactive
HT-29 [5]
  Activity: 2%
HT-29 [6]
  Activity: Active
HT-29 [7]
  fold change (FC): 3
HT-29 [8]
  Activity: Active
[9]
  IC50: 16 µM
HT-29 [10]
  Activity: Active
HT-29 [11]
  fold change (FC): 6
HT-29 [12]
  Activity: Active
HT-29 [13]
  Activity: Active
HT-29 [14]
  Activity: Active
HT-29 [15]
  Activity: Active
HT-29 [16]
  Activity: 7%
HT-29 [17]
  fold change (FC): 2
HT-29 [18]
  Activity: 89%
HT-29 [19]
  Activity: Active
HT-29 [20]
  Activity: Active
HT-29 [21]
  Activity: Active
